Screening results deposited in PubChem BioAssay by Broad Institute.
F508del corr – CFTR F508del correction in bronchial cells | AID 720511 | activity (quench increase), % at 7.58 µM | 0.36% of 350,000 active | CFBE cells, YFP halide quenching; stimulated with forskolin plus potentiator P3; % fluorescence drop versus neutral controls;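 active = mean added fluorescence quench of at least 8% versus neutral control, with both replicates also reaching 8%; inconclusive = only one of the mean or replicate conditions met; inactive = mean below 8% and not both replicates reaching 8%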;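 also: cells transiently co-express mutant CFTR-F508del with the halide-sensitive YFP; corrector assay measuring rescue of mutant channel to the surface after 24 h compound exposure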
ERAP1 inh – inhibitors of human ERAP1 aminopeptidase. 0.15% of 340,000 active. recombinant ERAP1, Leu-AMC fluorescence, 60 min. inhibition, % at 10.7 µM. Q9NZ08. AID 652197;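 active = mean replicate inhibition of at least 30%, or all replicates individually reaching that 30% level; inactive = mean below 30% and not every replicate reaching it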
SIRT5 block – inhibitors of human sirtuin-5 desuccinylase | 1.1% of 330,000 active | AID 652115 | Q9NXA8 | Purified SirT5, succinyl-peptide AMC, trypsin-coupled fluorescence | inhibition, % at 15 µM; in the data active = inhibition above about 15%; inconclusive = no clear call, values can overlap the other calls
Target sequence (Q9NXA8 whole entry, looked up): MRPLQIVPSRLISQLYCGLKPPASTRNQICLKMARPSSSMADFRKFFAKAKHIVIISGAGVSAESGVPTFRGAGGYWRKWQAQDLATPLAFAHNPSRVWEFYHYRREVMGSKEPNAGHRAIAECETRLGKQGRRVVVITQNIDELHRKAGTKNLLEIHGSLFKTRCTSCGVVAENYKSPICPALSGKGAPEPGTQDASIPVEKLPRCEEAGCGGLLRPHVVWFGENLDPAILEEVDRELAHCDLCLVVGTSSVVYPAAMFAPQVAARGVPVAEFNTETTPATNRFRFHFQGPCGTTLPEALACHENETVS
S100A4 MyoIIA – blocks human S100A4 binding to myosin IIA peptide. P26447. S100A4/TAMRA-MyoIIA peptide fluorescence polarization. inhibition, % at 10.7 µM. 0.14% of 360,000 active;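 active = mean inhibition of at least 70% across replicates, with every replicate also reaching that level; inconclusive = mean inhibition reaches 70% but some replicates fall short; inactive = mean inhibition below 70%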
Target sequence (P26447 whole entry, looked up): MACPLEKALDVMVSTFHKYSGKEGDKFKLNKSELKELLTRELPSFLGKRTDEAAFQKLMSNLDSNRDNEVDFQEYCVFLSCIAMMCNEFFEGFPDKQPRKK
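Test system: S100A4 monomer protein. Medium: HEPES buffer with Ca2+, pH 7.2. Reagent: fluorescent myosin IIA peptide, 5 nM. Compound dosing: single-point compound testing. Timing: 5 min between mix addition and reading. Benchmarks: DMSO neutral and TFP positive wells.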
Ecoli rRNA inh – inhibitors of bacterial rRNA selective over humanized ribosomes | E. coli WT GFP vs humanized-ribosome RFP mutants, fluorescence, 24 h; active compounds read low; DMSO median 0, no signal -100 | 1.6% of 350,000 active | GFP signal change (wild-type ribosome), % (concentration not given with the values);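 active = significant combined selectivity score with lowered wild-type GFP, culture density cut under 30%, mutant RFP and density less affected; inactive = any of these conditions unmet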
HepG2 cytotox – kills or reduces viability of HepG2 cells. shares compounds with Ecoli rRNA inh. ATP luminescence, 72 h. activity change, negative = cytotoxicity, unspecified at 26 µM. 30 tested, under 10 active. AID 743480;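 active = compounds whose fitted half-maximal signal-loss concentration is at most twice their highest valid dose; inconclusive = flat curve with 30 to 70% signal loss, or poor fit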
AID977621 – wild-type E. coli growth inhibition versus H69 humanized strain – H69 mutant RFP, wild-type GFP, cherry-pick, dose response. shares compounds with Ecoli rRNA inh. 1,900 tested, under 10 active. activity change, negative = inhibition at 50 µM. AID 977621. fluorescence, 24 h;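 active = Wild-type ribosome reporter drop at least double the humanized mutant ribosome reporter drop, growth loss under a set limit; inconclusive = no clear call, values can overlap the other calls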;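 also: wild-type GFP and H69 mutant RFP strains grown together 50/50 in each well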
AID977628 – E. coli growth inhibition, wild-type GFP versus h24 humanized RFP strain, dose response, h24 mutant RFP vs wild-type GFP, cherry-pick; shares compounds with Ecoli rRNA inh; E. coli WT GFP strain growth, fluorescence, 24 h; AID 977628; 1,900 tested, under 10 active; activity change, negative = inhibition at 50 µM;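 active = compound lowering the normal-ribosome reporter at least twice as much as the humanized-ribosome reporter, growth loss under a set limit; inconclusive = no clear call, values can overlap the other calls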;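 also: wild-type GFP and h24 humanized RFP strains co-cultured 1 to 1 per well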
Hits are given with their value; . = inactive; ? = inconclusive; / = not tested or not shown. A selection: hits, their analogues and other compounds. The true share with any hit is near 3.1%.

SMILES	F508del corr	ERAP1 inh	SIRT5 block	S100A4 MyoIIA	Ecoli rRNA inh	AID977621	AID977628	others
Cc1ccc(C)c(NC(=O)CSc2nc3nc(-c4cccs4)cc(C(F)(F)F)c3c(=O)[nH]2)c1	.	/	.	.	-20	/	?	HepG2 cytotox=.
O=S1(=O)N[C@@H](Cc2ccccc2)COc2cc(N3CCC[C@H]3CO)ccc21	.	/	.	.	-16	/	.
O=C(C[C@@H]1CC[C@H]2[C@@H](COC[C@H](O)CN2S(=O)(=O)c2ccc(Cl)cc2)O1)NCCN1CCCCC1	.	.	.	.	.	/	/
CCn1c(C)nc2cc(C(=O)N/N=C/c3ccc(OC)cc3)ccc21	.	.	.	.	.	/	/
COC(=O)c1ccc(OCC(=O)c2ccccc2OC)cc1	/	.	.	.	-23	.	.
C=CCn1c(SCC(=O)Nc2ccc3c(c2)OCCO3)nnc1-c1ccco1	.	.	.	.	-17	/	.
O=C(C(=O)N1CCC(CNS(=O)(=O)c2ccc(F)cc2)CC1)c1cc2ccccc2o1	.	.	/	.	.	/	/
Nc1[nH]c(C(=O)c2ccccc2)c(-c2ccc3c(c2)OCO3)c1C(=O)NCCc1c[nH]c2ccccc12	.	.	/	.	-14.8	?	/
Cc1ccccc1SCC(=O)OCC(=O)Nc1sccc1C(N)=O	/	.	.	.	-29.4	.	.
CC(=O)N(C)C[C@H]1Oc2cc(C#Cc3cccnc3)ccc2S(=O)(=O)N([C@H](C)CO)C[C@H]1C	.	.	.	.	.	/	/
COc1ccc(-c2ccccc2[C@@H]2[C@@H](C#N)N(C(=O)C3CC3)[C@H]2CO)cc1	.	.	/	.	.	/	/
O=C(Nc1c(S(=O)(=O)c2ccc(Cl)cc2)csc1Br)c1ccccc1Cl	.	.	.	.	-25.8	.	?
COC(=O)CN1C(=S)N(c2ccc(F)cc2)C(=O)C1CC(=O)Nc1ccc(F)cc1 (stereo unspecified)	.	/	.	.	-24	.	.
Cn1nc(C(=O)Nc2cccc(S(=O)(=O)N3CCCCC3)c2)c2ccccc2c1=O	.	.	.	.	-17.1	.	.
CC(=O)NCc1ccc(C(=O)CCl)cc1	.	.	.	.	.	/	/
Cc1ccccc1C[n+]1cccc2ccccc21	.	.	.	.	.	/	/
C[C@@H]1CCCCO[C@H](CN(C)C(=O)c2ccccc2)[C@@H](C)CN([C@@H](C)CO)C(=O)c2cc(NC(=O)NC3CCCCC3)ccc2O1	.	.	.	.	.	/	/
Cc1ccccc1S(=O)(=O)c1cc2ccccc2nc1N	.	.	.	.	-30	.	/
COc1ccc2c(c1)-c1nc(N)sc1CC2	.	.	.	.	-22	.	.
CSc1cccc(NC(=O)CCc2ccccc2)c1	.	.	.	.	-29	.	.
CC1(C)CC(=O)C2=C(C1)c1c(ccc3ccccc13)NC2c1ccc(C(=O)O)cc1 (stereo unspecified)	.	.	.	.	.	/	/
O=c1[nH]c2cc([N+](=O)[O-])ccc2c2ccccc12	.	.	/	.	-13	.	?
Cc1cccc(-c2ccc([C@H]3[C@H](CO)N4C(=O)CN(S(=O)(=O)c5cccc(F)c5)C[C@@H]34)cc2)c1	.	.	.	.	.	/	/
Cc1ccc(OC(=O)N(C)C[C@@H]2OCc3ccccc3-c3ccccc3C(=O)N([C@@H](C)CO)C[C@@H]2C)cc1	.	.	.	.	.	/	/
O=C(Cc1ccc(Br)cc1)Nc1cccc(-c2cn3c(n2)SCC3)c1	.	.	.	.	-21.4	.	.
SMILES	F508del corr	ERAP1 inh	SIRT5 block	S100A4 MyoIIA	Ecoli rRNA inh	AID977621	AID977628	others
C[C@@H]1CN([C@H](C)CO)C(=O)c2cccc(NC(=O)C3CCOCC3)c2O[C@@H]1CN(C)S(=O)(=O)c1cn(C)cn1	.	.	.	.	.	/	/
C[C@H]1CCCCO[C@H](CN(C)C(=O)CCCN(C)C)[C@@H](C)CN([C@@H](C)CO)C(=O)c2cc(NC(=O)Nc3cccc4ccccc34)ccc2O1	.	.	.	.	.	?	.
O=C(Nc1ccc(Cl)cc1)N1C[C@H]2[C@@H](c3ccccc31)[C@@H](CO)N2C(=O)c1ccccn1	.	.	.	.	-23	.	/
CCC1(CC)NC(=O)N(CC(=O)N2N=C(c3ccc(Cl)cc3)CC2c2ccco2)C1=O (stereo unspecified)	.	.	.	.	-25.4	.	?
COc1ccccc1CNC(=O)COC(=O)Cc1c[nH]c2ccccc12	.	.	.	.	.	/	/
Oc1ccc(-c2nc3ccccc3s2)c(O)c1	.	.	.	.	.	/	/
O=C(NNC(=O)c1ccccc1Br)c1ccccc1Cl	.	.	.	.	.	/	/
C[C@H]1CN([C@@H](C)CO)C(=O)Cc2cc(NC(=O)Cn3cnnn3)ccc2O[C@@H]1CN(C)Cc1ccccc1	.	.	/	.	.	/	/
CCN(CC(=O)Nc1cccc(C#N)c1)CC(=O)Nc1cccc(OC)c1	.	.	.	.	-22	.	/
COc1ccc(OC)c(C(=O)COC(=O)COc2ccccc2)c1	.	.	.	.	.	/	/
O=C(Nc1cccc(F)c1)N[C@H]1CC[C@H](CCNS(=O)(=O)c2cccc(Cl)c2)O[C@H]1CO	.	/	.	.	.	/	/
COc1cccc(NC(=O)C[C@@H]2CC[C@@H]3[C@@H](COc4ccc(NC(=O)C5CCCC5)cc4C(=O)N3C)O2)c1	.	.	.	.	.	/	/
Cc1ccc(NC(=O)c2ccccc2F)c(NC(=O)c2ccccc2F)c1	.	.	.	.	-20	.	.
Fc1cccc(CCN2C(=S)NC[C@@H]2Cc2ccccc2)c1	.	.	/	.	.	/	/
CCOC(=O)Cn1nnc(-c2ccc([N+](=O)[O-])cc2)n1	.	.	.	.	.	/	/
O=C(NCc1ccccc1)c1cc(S(=O)(=O)N2CCCCC2)ccc1N1CCOCC1	.	.	.	.	-17.8	.	.
FC(F)(F)c1ccc(Cl)c(-n2c(Cc3cccs3)n[nH]c2=S)c1	.	.	.	.	-33	.	/
COc1ccc2[nH]c3c(=O)n(CCCCC(=O)NCCC(C)C)c(=S)[nH]c3c2c1	.	.	.	.	-25	/	/	HepG2 cytotox=.
COc1ccc(-c2cc(C(=O)N(C)CCc3ccc(OC)c(OC)c3)c3ccccc3n2)cc1	.	.	.	.	-24.5	?	/
COc1ccc(S(=O)(=O)Nc2ccc3c(c2)C(=O)N([C@H](C)CO)C[C@H](C)[C@H](CN(C)Cc2ccccc2)O3)cc1	.	.	.	.	.	/	/
CN(C)C(=O)C[C@H]1CC[C@@H](NC(=O)NC2CCCCC2)[C@H](CO)O1	.	.	.	.	.	/	/
